Results of several laboratories.
Lines come from different studies, so protocols differ.
ABL1 Q252H: Tyrosine-protein kinase ABL1 (ABL1, Homo sapiens, UniProt P00519, Q252H)
ABL1 H396P phosphorylated: Tyrosine-protein kinase ABL1, phosphorylated (ABL1, Homo sapiens, UniProt P00519, H396P)
ABL1 T315I phosphorylated: Tyrosine-protein kinase ABL1, phosphorylated (ABL1, Homo sapiens, UniProt P00519, T315I)
ABL1 H396P non-phosphorylated: Tyrosine-protein kinase ABL1, non-phosphorylated (ABL1, Homo sapiens, UniProt P00519, H396P)
ABL1 F317L phosphorylated: Tyrosine-protein kinase ABL1, phosphorylated (ABL1, Homo sapiens, UniProt P00519, F317L)
ABL1 phosphorylated: Tyrosine-protein kinase ABL1, phosphorylated (ABL1, Homo sapiens, UniProt P00519)
ABL1 non-phosphorylated: Tyrosine-protein kinase ABL1, non-phosphorylated (ABL1, Homo sapiens, UniProt P00519)
ABL1 F317I non-phosphorylated: Tyrosine-protein kinase ABL1, non-phosphorylated (ABL1, Homo sapiens, UniProt P00519, F317I)
ABL1 T315I non-phosphorylated: Tyrosine-protein kinase ABL1, non-phosphorylated (ABL1, Homo sapiens, UniProt P00519, T315I)
ABL1 F317L non-phosphorylated: Tyrosine-protein kinase ABL1, non-phosphorylated (ABL1, Homo sapiens, UniProt P00519, F317L)

With N[C@H]1CCN(c2nccc(-c3cnn4ncccc34)n2)C1 the remaining binding was 59% (ABL1 Q252H; binding; 1 µM).
With Cc1cnc(Nc2ccc(C(=O)N3CCC(N4CCCC4)CC3)cc2)nc1-c1cc2ccccc2s1 the remaining binding was 0.9% (ABL1 H396P phosphorylated; binding, competition with immobilised ligand; 1 µM).
With CNC(=O)Nc1ccc2c(c1)[C@@]1(CC2)OC(=O)N(CC(=O)N(Cc2ccc(F)cc2)[C@@H](C)C(F)(F)F)C1=O the remaining binding was 87% (ABL1 T315I phosphorylated; cell-free assay, competition with immobilised ligand; 1 µM).
O=C(c1ccc(Nc2nccc(-c3cc4ccccc4s3)n2)cc1)N1CCC(N2CCCC2)CC1 has a remaining binding of 9.8% (Tyrosine-protein kinase ABL1, non-phosphorylated (ABL1, Homo sapiens, UniProt P00519, Q252H); binding, competition with immobilised ligand; 1 µM).
For CN(C)c1ncc(F)c(-c2cnn3ncccc23)n1, the remaining binding was 80% (Tyrosine-protein kinase ABL1 (ABL1, Homo sapiens, UniProt P00519, H396P); binding; 1 µM).
With CC1=C(C#N)C(c2ccc3c(c2)c(NC(=O)c2ccccc2C)nn3C)C(C#N)=C(C)N1 the remaining binding was 100% (ABL1 H396P non-phosphorylated; cell-free assay, competition with immobilised ligand; 1 µM).
The remaining binding of c1cncc(-c2cccc(Nc3nccc(NC4CCCCC4)n3)c2)c1 is reported as 29% (ABL1 H396P phosphorylated; binding, competition with immobilised ligand; 10 µM).
The remaining binding of CN(c1nccc(-c2cnn3ncccc23)n1)C1CC1 is reported as 100% (Tyrosine-protein kinase ABL1 (ABL1, Homo sapiens, UniProt P00519, E255K); binding; 1 µM).
Nc1ncc2c(n1)-c1c([nH]c3ccc(C#CC4CC4)cc13)CCCC2 has a remaining binding of 88% (ABL1 F317L phosphorylated; binding, competition with immobilised ligand; 1 µM).
The remaining binding of O=C(NCCCN1CCOCC1)c1ccc(Nc2ncc(Cl)c(-c3ccc(Cl)s3)n2)cc1 is reported as 36% (ABL1 phosphorylated; binding, competition with immobilised ligand; 1 µM).
CCN1CCN(Cc2ccc(C(=O)Nc3ccc(C)c(Oc4ccc5c(c4)CC(=O)N5)c3)cc2C(F)(F)F)CC1 has a remaining binding of 0.35% (ABL1 H396P non-phosphorylated; binding, competition with immobilised ligand; 1 µM).
The remaining binding of O=C(Nc1cccnn1)N1CC(C/C=C/c2cncc(Oc3ccc(C(F)(F)F)cn3)n2)C1 is reported as 82% (ABL1 phosphorylated; cell-free assay, competition with immobilised ligand; 1 µM).
CC1CCCN1c1nccc(-c2cnn3ncccc23)n1 (stereo not shown) gave a remaining binding of 100% (Tyrosine-protein kinase ABL1 (ABL1, Homo sapiens, UniProt P00519, T315I); binding; 1 µM).
O=C(c1ccc(Nc2ncc(Cl)c(-c3cc4ccccc4s3)n2)cc1)N1CCC(N2CCCC2)CC1 has a remaining binding of 17% (ABL1 non-phosphorylated; binding, competition with immobilised ligand; 1 µM).
For Cc1cc(-n2nc(Cc3cc(F)cc(C(F)(F)F)c3)nc2C)ccc1C(N)=O, the remaining binding was 100% (ABL1 F317L phosphorylated; cell-free assay, competition with immobilised ligand; 1 µM).
CN(CCCC(F)(F)F)c1nccc(-c2cnn3ncccc23)n1 has a remaining binding of 100% (ABL1 Q252H; binding; 1 µM).
The remaining binding of O=C(NCCCN1CCOCC1)c1ccc(Nc2nccc(-c3cc4ccccc4s3)n2)cc1 is reported as 100% (ABL1 F317I non-phosphorylated; binding, competition with immobilised ligand; 1 µM).
O=C(NCC1CCOCC1)c1n[nH]cc1NC(=O)c1c(F)cccc1F gave a remaining binding of 91% (ABL1 T315I phosphorylated; binding, competition with immobilised ligand; 1 µM).
CNC(=O)Nc1ccc2c(c1)CC[C@@]21OC(=O)N(CC(=O)N(Cc2ccc(F)cc2)[C@@H](C)C(F)(F)F)C1=O has a remaining binding of 78% (ABL1 T315I non-phosphorylated; cell-free assay, competition with immobilised ligand; 1 µM).
With COc1cnc(Nc2cccc(S(N)(=O)=O)c2)nc1N1CCN(c2ccccc2)C(=O)C1 the remaining binding was 90% (ABL1 F317L non-phosphorylated; binding, competition with immobilised ligand; 1 µM).
With CN(C)c1nccc(-c2cnc3ncccn23)n1 the remaining binding was 84% (ABL1 non-phosphorylated; binding, competition with immobilised ligand; 1 µM).
O=C(NS(=O)(=O)c1ccc(NCC2CCOCC2)c([N+](=O)[O-])c1)c1ccc(N2CCN(Cc3ccc(C(F)(F)F)cc3-c3ccc(Cl)cc3)CC2)cc1Oc1cnc2[nH]ccc2c1 has a remaining binding of 100% (Tyrosine-protein kinase ABL1, phosphorylated (ABL1, Homo sapiens, UniProt P00519, F317I); binding; 1 µM).
The remaining binding of O=C(c1ccc(Nc2ncc(Cl)c(-c3ccc(Cl)s3)n2)cc1)N1CCC(N2CCCC2)CC1 is reported as 58% (ABL1 F317L phosphorylated; binding, competition with immobilised ligand; 1 µM).
For O=C1NC(c2ccccn2)Sc2ccccc21 (stereo not shown), the remaining binding was 72% (ABL1 phosphorylated; cell-free assay, competition with immobilised ligand; 1 µM).
The remaining binding of COc1ncc2cc3ccccc3nc2c1C#N is reported as 100% (ABL1 F317L non-phosphorylated; cell-free assay, competition with immobilised ligand; 5 µM).
For O=C(Nc1c[nH]nc1C(=O)NC1CCNCC1)c1cc(F)cc(F)c1, the remaining binding was 100% (Tyrosine-protein kinase ABL1, phosphorylated (ABL1, Homo sapiens, UniProt P00519, M351T); binding, competition with immobilised ligand; 1 µM).
For O=C(N1CCS(=O)(=O)CC1)N1C[C@H](c2ccc(OC(F)(F)F)cc2)C[C@H](c2nc(C3CC3)no2)C1, the remaining binding was 92% (ABL1 T315I non-phosphorylated; cell-free assay, competition with immobilised ligand; 1 µM).
CNC(=O)[C@@H]1CC[C@@H](n2c(-c3ccc4cnccc4c3)nc3ccc(C(=O)NCc4cccc(C(N)=O)c4)cc32)C1 gave a remaining binding of 86% (ABL1 H396P non-phosphorylated; binding, competition with immobilised ligand; 1 µM).
With C=CC(=O)N1CCC(C(=O)NCC(=O)N2CCN(c3nc(-c4cnc(N)nc4C(F)F)nc(N4CCOCC4)n3)CC2)CC1 the remaining binding was 71% (ABL1 T315I non-phosphorylated; binding, competition with immobilised ligand; 1 µM).
The remaining binding of COc1cnc(Nc2cccc(S(N)(=O)=O)c2)nc1N1CCN(c2ccccc2)CC1 is reported as 95% (ABL1 F317L non-phosphorylated; binding, competition with immobilised ligand; 1 µM).
For C[C@@H](c1ccc(-n2cnc3c(N)ncnc32)cc1)N1CCc2nn(C)c(Cc3ccccc3)c2C1=O, the remaining binding was 40% (ABL1 F317I non-phosphorylated; binding, competition with immobilised ligand; 0.1 µM).
